# Values joined by “and” are separate entries in the source; they are usually repeats but may differ in a detail not shown here. Equal values may be shown once.
# Tested on: U2OS
# Experiment: Multiplex assay against U2OS
# Format: toxicity, cell-based
# Details: human, number of replicates 2
# Procedure, shortened: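 At seeding, live cells were stained with Hoechst33342, BioTracker Green Microtubule Cytoskeleton Dye, MitoTracker Red and Annexin V Alexa Fluor 680. After compound addition they were imaged on a CQ1 microscope at 37°C and 5% CO2, and CellPathfinder machine-learning gating sorted them into Hoechst high-intensity objects or normal cells, with normal cells further split into healthy, pyknosed or fragmented nuclei and pyknosed cells into mitotic or apoptotic. Tubulin, mitochondrial-mass and membrane-permeability phenotypes are given as per cents of cells with healthy nuclei.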
# [1] = 12 h, 1 µM, compound concentration 1 uM
# [2] = 12 h, 10 µM, compound concentration 10 uM
# [3] = 24 h, 1 µM, compound concentration 1 uM
# [4] = 24 h, 10 µM, compound concentration 10 uM
# [5] = 48 h, 1 µM, compound concentration 1 uM
# [6] = 48 h, 10 µM, compound concentration 10 uM
smiles,measurement,setting,value
NCC1CCC(CNc2nc(NCc3ccccc3OC(F)(F)F)ncc2[N+](=O)[O-])CC1 (configuration not stated),Population Apoptotic (%),[1],50% and 43%
same,Population Fragmented Nuclei (%),[1],5% and 1%
same,Population Healthy Nuclei (%),[1],74% and 87%
same,Population Hoechst High Intensity Objects (%),[1],0%
same,Population Membrane Permeable-Phenotype (%),[1],7%
same,Population Mitochondria Different-Phenotype (%),[1],7% and 18%
same,Population Mitotic Cells (%),[1],50% and 56%
same,Population Normal (%),[1],100% and 99%
same,Population Pyknosed Nuclei (%),[1],19% and 11%
same,Population Tubulin-Different-Phenotype (%),[1],31% and 29%
same,Population Apoptotic (%),[2],68% and 67%
same,Population Fragmented Nuclei (%),[2],24% and 19%
same,Population Healthy Nuclei (%),[2],36% and 61%
same,Population Hoechst High Intensity Objects (%),[2],0%
same,Population Membrane Permeable-Phenotype (%),[2],53% and 34%
same,Population Mitochondria Different-Phenotype (%),[2],73% and 64%
same,Population Mitotic Cells (%),[2],31% and 32%
same,Population Normal (%),[2],100%
same,Population Pyknosed Nuclei (%),[2],39% and 19%
same,Population Tubulin-Different-Phenotype (%),[2],93% and 76%
same,Population Apoptotic (%),[3],60%
same,Population Fragmented Nuclei (%),[3],1% and 0%
same,Population Healthy Nuclei (%),[3],81% and 85%
same,Population Hoechst High Intensity Objects (%),[3],0%
same,Population Membrane Permeable-Phenotype (%),[3],4% and 5%
same,Population Mitochondria Different-Phenotype (%),[3],0% and 22%
same,Population Mitotic Cells (%),[3],40% and 39%
same,Population Normal (%),[3],100%
same,Population Pyknosed Nuclei (%),[3],16% and 13%
same,Population Tubulin-Different-Phenotype (%),[3],20% and 30%
same,Population Apoptotic (%),[4],100% and 80%
same,Population Fragmented Nuclei (%),[4],28% and 21%
same,Population Healthy Nuclei (%),[4],31% and 59%
same,Population Hoechst High Intensity Objects (%),[4],0%
same,Population Membrane Permeable-Phenotype (%),[4],63% and 43%
same,Population Mitochondria Different-Phenotype (%),[4],36% and 55%
same,Population Mitotic Cells (%),[4],0% and 19%
same,Population Normal (%),[4],100%
same,Population Pyknosed Nuclei (%),[4],40% and 19%
same,Population Tubulin-Different-Phenotype (%),[4],90% and 81%
same,Population Apoptotic (%),[5],76% and 78%
same,Population Fragmented Nuclei (%),[5],6% and 1%
same,Population Healthy Nuclei (%),[5],71% and 88%
same,Population Hoechst High Intensity Objects (%),[5],0%
same,Population Membrane Permeable-Phenotype (%),[5],7% and 2%
same,Population Mitochondria Different-Phenotype (%),[5],3% and 10%
same,Population Mitotic Cells (%),[5],23% and 21%
same,Population Normal (%),[5],100%
same,Population Pyknosed Nuclei (%),[5],21% and 9%
same,Population Tubulin-Different-Phenotype (%),[5],19% and 34%
same,Population Apoptotic (%),[6],100% and 91%
same,Population Fragmented Nuclei (%),[6],24% and 21%
same,Population Healthy Nuclei (%),[6],24% and 54%
same,Population Hoechst High Intensity Objects (%),[6],0%
same,Population Membrane Permeable-Phenotype (%),[6],100% and 72%
same,Population Mitochondria Different-Phenotype (%),[6],75% and 46%
same,Population Mitotic Cells (%),[6],0% and 8%
same,Population Normal (%),[6],100%
same,Population Pyknosed Nuclei (%),[6],51% and 23%
same,Population Tubulin-Different-Phenotype (%),[6],100% and 86%
COc1nc2ccc([C@@](O)(c3ccc(Cl)cc3)c3cncn3C)cc2c(Cl)c1Cc1ccc(-n2cccn2)cc1 [JNJ-53721590],Population Healthy Nuclei (%),[1],56% and 85%
same,Population Hoechst High Intensity Objects (%),[1],0%
same,Population Membrane Permeable-Phenotype (%),[1],5% and 1%
same,Population Mitochondria Different-Phenotype (%),[1],0% and 20%
same,Population Normal (%),[1],100%
same,Population Pyknosed Nuclei (%),[1],16% and 10%
same,Population Tubulin-Different-Phenotype (%),[1],23% and 37%
same,Population Apoptotic (%),[2],74% and 57%
same,Population Fragmented Nuclei (%),[2],2% and 12%
same,Population Healthy Nuclei (%),[2],82% and 74%
same,Population Hoechst High Intensity Objects (%),[2],0%
same,Population Membrane Permeable-Phenotype (%),[2],29% and 21%
same,Population Mitochondria Different-Phenotype (%),[2],28% and 56%
same,Population Mitotic Cells (%),[2],25% and 42%
same,Population Normal (%),[2],99% and 100%
same,Population Pyknosed Nuclei (%),[2],14% and 12%
same,Population Tubulin-Different-Phenotype (%),[2],89% and 97%
same,Population Apoptotic (%),[3],50% and 62%
same,Population Fragmented Nuclei (%),[3],20% and 0%
same,Population Healthy Nuclei (%),[3],45% and 85%
same,Population Hoechst High Intensity Objects (%),[3],0%
same,Population Membrane Permeable-Phenotype (%),[3],0% and 1%
same,Population Mitochondria Different-Phenotype (%),[3],6% and 17%
same,Population Mitotic Cells (%),[3],50% and 37%
same,Population Normal (%),[3],100% and 99%
same,Population Pyknosed Nuclei (%),[3],34% and 13%
same,Population Tubulin-Different-Phenotype (%),[3],25% and 42%
same,Population Apoptotic (%),[4],79% and 36%
same,Population Fragmented Nuclei (%),[4],3% and 12%
same,Population Healthy Nuclei (%),[4],78% and 64%
same,Population Hoechst High Intensity Objects (%),[4],0%
same,Population Membrane Permeable-Phenotype (%),[4],34% and 35%
same,Population Mitochondria Different-Phenotype (%),[4],43% and 54%
same,Population Normal (%),[4],99% and 100%
same,Population Pyknosed Nuclei (%),[4],18% and 22%
same,Population Tubulin-Different-Phenotype (%),[4],93%
same,Population Apoptotic (%),[5],70% and 81%
same,Population Healthy Nuclei (%),[5],86% and 54%
same,Population Hoechst High Intensity Objects (%),[5],0%
same,Population Mitochondria Different-Phenotype (%),[5],9% and 13%
same,Population Mitotic Cells (%),[5],29% and 18%
same,Population Normal (%),[5],99% and 100%
same,Population Pyknosed Nuclei (%),[5],10% and 26%
same,Population Apoptotic (%),[6],64% and 85%
same,Population Healthy Nuclei (%),[6],47% and 65%
same,Population Hoechst High Intensity Objects (%),[6],0%
same,Population Membrane Permeable-Phenotype (%),[6],57% and 47%
same,Population Mitochondria Different-Phenotype (%),[6],48% and 34%
same,Population Mitotic Cells (%),[6],35% and 14%
same,Population Normal (%),[6],100% and 99%
same,Population Pyknosed Nuclei (%),[6],24% and 26%
same,Population Tubulin-Different-Phenotype (%),[6],96% and 90%
